Source: PubChem
Calb FLC: affects C. albicans growth with fluconazole. growth inhibition, % (concentration not given with the values). AID 1979. C. albicans CaCi-2 (fluconazole-resistant clinical isolate) + fluconazole, Alamar Blue growth, 48 h. 0.57% of 300,000 active;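 active = growth inhibition above about 58% in most replicates, limit read from the data, passing the limit was not always enough; inconclusive = exactly half the replicates above a set limit; inactive = most replicates below a set limit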;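 also: all wells also contain fluconazole at 8 µg/ml as a sub-toxic cotreatment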
Mdm2-MdmX inh: inhibitors of human Mdm2/MdmX interaction | O15151+Q00987 | SaOS-2 split-luciferase Mdm2/MdmX complementation, luminescence | inhibition, % at 8 µM | 3% of 330,000 active | AID 485346;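 active = inhibition of at least 50% at 8 µM in the primary screen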
Beta cell apopt: beta cell apoptosis inhibition | INS-1E cytokine-induced death, ATP luminescence, 48 h; percent of positive-control rescue, neutral wells zero | protection from apoptosis, % (concentration not given with the values) | 0.8% of 300,000 active | AID 435005;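 active = Every replicate reaches about 75%, or at least half do and their mean reaches it too, limit read from the data; inconclusive = At least half of replicates reach the limit but their mean does not; inactive = Under half of replicates reach the limit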;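 also: higher means more ATP so stronger rescue from cytokine killing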
SKKanGAS inh: blocks kanamycin growth of S. pyogenes SKKanGAS strain; AID 1662; BacTiter-Glo, 6 h; inhibition, % at 7.5 µM; 1.3% of 300,000 active;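 active = mean replicate score, as percent of positive control median, at least 50; inconclusive = mean below 50 but one replicate at or above 50; inactive = mean and every replicate below 50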;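 also: strain carries kanamycin resistance gene driven by streptokinase promoter and grows in 40 µg/ml kanamycin; loss of luminescence reflects streptokinase promoter inhibition or plain growth inhibition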
CSC inhib: cancer stem cell inhibition. cancer stem cell-like cells viability, luminescence. inhibition, % at 7.5 µM. 1.1% of 300,000 active. AID 2717; in the data active = inhibition above about 75%; inconclusive = no clear call, values can overlap the other calls; tested in HMLE shEcad cells
T cruzi inh: T. cruzi replication inhibition | T. cruzi beta-gal in NIH3T3, luminescence, 90 h | AID 1885 | inhibition, % (test concentration not listed) | 1.4% of 300,000 active;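 active = mean inhibition across valid replicates above about 55%, limit read from the data; inconclusive = mean below that limit but half or more replicates reach it; inactive = mean below it, under half of replicates reach it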;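 also: signal also drops with host cell toxicity which is not excluded here; higher percent means less beta-gal luminescence so fewer parasites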
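Incubation – ≥90 h infection period, 3 h prior cell attachment · System – NIH/3T3 fibroblasts plus reporter T. cruzi · Doses – compound pinned at 50 nL/well, DMSO · Read-out basis – percent inhibition of parasite-derived β-gal signal · Signal – luminescent β-galactosidase signal after 60 min lysis · Also added – 5000 T. cruzi trypomastigotes/well · Medium – Low-serum DMEM with 2% FBS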
Mdm2 MdmX conf: confirmation of human Mdm2/MdmX interaction inhibitors; shares compounds with Mdm2-MdmX inh; Mdm2-MdmX binding, luminescent assay; inhibition, % at 8 µM; 55% of 10,000 active; AID 489028; in the data active = inhibition above about 40%
Full FLuc ctr: inhibits full-length luciferase, flagging false Mdm2/MdmX hits; inhibition, % at 8 µM; SaOS-2 full-length luciferase counterscreen, luminescence; shares compounds with Mdm2-MdmX inh; 77% of 6,200 active; AID 504607;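 active = mean inhibition at 8 µM reaching about 37%, which flags the compound as non-specific, limit read from the data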;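 also: p53-null SaOS-2 cells with luciferase driven by a doxycycline-inducible promoter; compound on cells about two nights before reading with doxycycline added after day one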
Hits are given with their value; – = inactive; ? = inconclusive; · = no result shown; + = active, no number. Rows were chosen to be rich in hits. Some 5.7% of all compounds tested hit in one or more screens of this group.

SMILES | Calb FLC | Mdm2-MdmX inh | Beta cell apopt | SKKanGAS inh | CSC inhib | T cruzi inh | Mdm2 MdmX conf | Full FLuc ctr
CC1CCCC(C)N1CCCNC(=O)c1cc2c(s1)-c1ccccc1OC2 (configuration not stated) | – | 61 | – | – | – | – | – | ·
COc1ccc(C2=NS(=O)(=O)N(C)C(C(=O)NC3CCCCC3)=C2)cc1OC | – | – | – | – | – | – | · | ·
CCOc1ccc(NC(=O)Nc2cccc(C(=O)O)c2)cc1 | ? | 70 | – | – | – | – | 70 | –
C#CCn1cc(Cl)cc(C(=O)Nc2ccccc2)c1=O | – | – | – | – | – | – | · | ·
CC1=CC(C)(C)N2C(=O)C(=O)c3cc(OC(=O)c4ccco4)cc1c32 | – | 74.6 | – | – | – | – | 58.9 | 51.6
COc1cc(CCC(=O)NNC(=O)c2ccc(Cl)cc2)cc(OC)c1OC | – | – | · | – | · | – | · | ·
O=C(N/N=C\c1c(O)ccc2ccccc12)c1ccc(O)cc1 | – | 68 | · | 107 | – | – | 52 | –
CC(Cc1ccccc1)NC(=S)CN1CCCC1=S (configuration not stated) | – | – | – | – | – | – | · | ·
O=C1C=CC(=O)N1CCNc1ncc(C(F)(F)F)cc1Cl | – | 62.6 | · | 76.6 | · | 56.6 | 67.6 | 52.8
COc1cc2nc(SCc3ccc(F)cc3)n(Cc3cccs3)c(=N)c2cc1OC | – | – | – | – | – | – | · | ·
COc1ccc(C(=O)Nc2cccc(/C(C)=N/NC(=O)c3ccc([N+](=O)[O-])c(C)c3)c2)cc1OC | – | 55.6 | – | – | – | – | – | ·
COc1ccc(C(C[N+](=O)[O-])c2c(-c3ccccc3)cc3ccccn23)cc1 (configuration not stated) | – | 96 | – | – | ? | – | – | ·
COc1ccccc1C1CC(=O)Nc2cc3c(cc21)OCCO3 (configuration not stated) | – | 55 | – | – | – | – | 59 | 64
Fc1ccc2c(c1)c1n[nH]c(=S)nc1n2CCc1ccccc1 | – | – | · | – | · | – | · | ·
Cc1cc(C)cc(OCC(=O)Nc2nc(-c3cccnc3)cs2)c1 | – | 78.0 | – | – | – | – | – | ·
Cc1cc(SCC(=O)Nc2ccc3[nH]c(=O)[nH]c3c2)nc2ccccc12 | · | 87.5 | – | · | – | · | – | ·
CCn1c(C)cc(/C=C2/NC(=O)N(Cc3ccccc3F)C2=O)c1C | – | – | – | – | – | – | · | ·
Cc1nn(-c2ccccc2)c(C)c1/C=N/NC(=O)c1cc(C23CC4CC(CC(C4)C2)C3)[nH]n1 | – | 62.6 | – | 64.3 | 96.8 | – | – | ·
O=C(Nc1ccccc1N1CCN(C(=O)c2ccc(Cl)cc2)CC1)c1ccc([N+](=O)[O-])o1 | – | 55 | – | 79 | – | 62 | – | ·
COc1cccc(-c2nn(-c3ccccc3)cc2/C=C(/NC(=O)c2ccccc2)C(=O)O)c1 | – | – | – | – | – | – | · | ·
CCCCCCN(C(=O)CCCCCN1C(=O)NC(c2ccc(-c3ccccc3)cc2)C(C(=O)OCc2ccccc2)=C1C)C(C(=O)NCCCC)c1ccc(OCC(=O)OC)cc1 (configuration not stated) | – | – | – | – | – | – | · | ·
CCN1CCN(Cc2ccc(NC(=O)c3ccc(C)c(NC(=O)c4cc(-c5ccc(Br)cc5)n[nH]4)c3)cc2C(F)(F)F)CC1 | – | 99 | – | – | ? | 60 | – | 41
Cc1sc2ncnc(N3CCC(C(=O)Nc4sc5c(c4C(N)=O)CCC(C)C5)CC3)c2c1C (configuration not stated) | · | 62 | – | · | · | · | 70 | 42
O=C1[C@@H]2[C@H](Cc3ccc(O)cc3)N[C@]3(C(=O)Nc4ccccc43)[C@@H]2C(=O)N1c1ccc(F)cc1 | – | – | – | – | · | – | · | ·
COc1ccc(NC(=O)C2CCN(c3cc(-c4ccccc4)nc4ncnn34)CC2)cc1OC | · | 53.7 | · | · | – | · | – | 60.0
SMILES | Calb FLC | Mdm2-MdmX inh | Beta cell apopt | SKKanGAS inh | CSC inhib | T cruzi inh | Mdm2 MdmX conf | Full FLuc ctr
COc1ccccc1C1C(C(C)=O)=C(C)N=c2s/c(=C\c3cc(OC)c(OC)c(OC)c3)c(=O)n21 (configuration not stated) | ? | 57.9 | – | – | – | – | 41.4 | 50.2
Cc1ccccc1Cn1c(=O)n(-c2ccccc2)c(=O)c2ccc(C(=O)NCc3ccco3)cc21 | – | 68 | – | – | – | – | – | ·
CCc1ccc(/C=N/NC(=O)c2cc(-c3ccncc3)nc3ccccc23)s1 | – | 52 | · | – | – | – | 62 | 80
CC1CCCCN1S(=O)(=O)c1ccc(S(=O)(=O)N2CCN(c3ccccc3)CC2)cc1 (configuration not stated) | – | 57 | – | – | – | – | – | ·
Cc1ccc2[nH]c(-c3cccc(F)c3)cc(=O)c2c1 | – | 58 | – | – | – | – | 71 | 95
Cc1nc(SCc2nc3ccc(Br)cc3[nH]2)c2oc3ccccc3c2n1 | · | – | – | · | · | · | · | ·
O=C1C(c2ccnc3ccccc23)=C(O)c2ccccc21 | – | 51.7 | – | – | – | – | – | ·
CCOC(=O)c1ccc(S(=O)(=O)N2CC(=O)Nc3ccccc32)cc1 | – | – | – | – | – | – | · | ·
CCCc1cc(C(=O)NNC(=S)NC2CCCCC2)cs1 | – | – | – | – | – | – | · | ·
O=C(N/N=C/c1cccs1)c1cc(-c2ccncc2)nc2ccccc12 | – | · | – | – | – | – | · | ·
Nc1ccc(C(=O)N/N=C2\CCCc3c2[nH]c2ccccc32)cc1 | – | – | – | – | – | – | · | ·
COc1ccc(-c2nn(-c3ccccc3)cc2C(=O)N2c3ccc(C)cc3C3CN(C)CCC32)cc1 (configuration not stated) | – | 54 | – | – | · | – | – | 74
C=CCOC(=O)C1=C(C)NC(SCC(=O)N(CC)CC)=C(C#N)C1c1ccccc1 (configuration not stated) | – | – | – | – | – | – | · | ·
C/C1=C\CCC2C(/C=C(\C)CC1)OC(=O)C2CN1CCCCC1 (configuration not stated) | – | 59.8 | – | – | – | – | – | ·
COc1cc(CC(=O)OCC(=O)NCc2cccs2)cc(OC)c1OC | · | – | – | · | – | · | · | ·
O=C(Cc1ccc([N+](=O)[O-])cc1)Nc1cccc(C(=O)N2CCCCC2)c1 | · | – | – | · | – | · | · | ·
CSc1nc2c(c(=O)[nH]c(=O)n2C)n1Cc1ccc(Cl)cc1 | – | – | – | – | – | – | · | ·
